The results in this text go back to ChEMBL document CHEMBL2163250, “Carbonylhydrazide-based molecular tongs inhibit wild-type and mutated HIV-1 protease dimerization” (J Med Chem, 2012).

A word on the inhibition: it is the percentage by which the read-out fell short of the control. As usually defined, the Ki is the equilibrium dissociation constant of an inhibitor or competing ligand from its target. Read a low Ki as a stronger hold on the target. What is called solubility is the concentration that dissolves in the medium under given conditions. The low end stands for little dissolved substance, the high end for much dissolved substance. Broadly, the half-life is the time needed for the level to fall by half in the phase considered.

In brackets after ≈: the same amount, converted by molar mass. Activity calls are given as the source filed them.

One data set is filed under the species Sus scrofa. As to the kind of experiment: Inhibition of […] using Abz-Thr-Ile-Nle-(p-NO2-Phe)-Gln-Arg-NH2 as substrate at 10 uM by fluorimetric analysis. Put shortly: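 Pepsin from porcine gastric mucosa assayed fluorometrically in 10 mM NaHCOO, pH 3.5, with 20 μM Abz-Thr-Ile-Nle-(p-NO₂-Phe)-Gln-Arg-NH₂ substrate (Km 13.3 μM). Excitation 337 nm, emission 410 nm. Compounds were tested at 10 μM.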

Another data set concerns the target T1, Renin (Homo sapiens) (UniProt P00797).
T1 sequence (whole entry): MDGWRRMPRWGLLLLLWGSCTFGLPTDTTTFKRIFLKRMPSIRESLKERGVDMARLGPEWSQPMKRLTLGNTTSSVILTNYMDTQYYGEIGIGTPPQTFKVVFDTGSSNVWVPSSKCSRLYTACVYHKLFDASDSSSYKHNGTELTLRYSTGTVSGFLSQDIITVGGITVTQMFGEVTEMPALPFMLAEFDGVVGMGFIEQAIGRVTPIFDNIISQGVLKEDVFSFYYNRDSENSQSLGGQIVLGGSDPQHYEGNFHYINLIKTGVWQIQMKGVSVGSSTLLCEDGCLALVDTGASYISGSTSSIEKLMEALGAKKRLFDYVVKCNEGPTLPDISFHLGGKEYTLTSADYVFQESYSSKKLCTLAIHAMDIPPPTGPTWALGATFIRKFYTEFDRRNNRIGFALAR
Put plainly: Inhibition of recombinant renin using Arg-Glu(EDANS)-Ile-His-Pro-Phe-His-Leu-Val-Ile-His-Thr-Lys-(DABCYL)-Arg as substrate at 10 uM by fluorimetric analysis. In a few lines: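 Renin activity read fluorometrically with the EDANS/DABCYL substrate (Km 3.3 μM) at 5 μM in 50 mM Tris–HCl, 100 mM NaCl, 1 mM EDTA, pH 8.0. Excitation 340 nm, emission 500 nm. Compounds were tested at 10 μM.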

A short description of data set [1]: Chemical stability in RPMI medium up to 48 hrs in presence of 20% fetal calf serum. In kind it is physicochemical. The settings on record: cattle. In a few lines:
(§1)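 Inhibitor incubated at 37 °C in RPMI culture medium with 20% fetal calf serum for up to 2 days. Incubations stopped with ethanol, cooled to 4 °C and centrifuged, and the supernatant analysed by HPLC. Half-life came from least-squares linear regression of a semilog plot of remaining inhibitor versus incubation time.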

For data set [2], the target named is Protease (Human immunodeficiency virus 1) (UniProt Q9YQ12). As to the kind of experiment: Inhibition of HIV1 protease dimerization expressed in Escherichia coli Rosetta(DE3) at 5 uM by 1-Anilino-8-naphthalene sulfonate-based fluorescent probe binding assay. In a few lines: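 Recombinant PR (350 nM) in 100 mM sodium acetate, 1 M NaCl, 1 mM EDTA, pH 4.7, incubated at 25 °C with or without 5 μM inhibitor. ANS was then added at final 10–60 μM, with final DMSO 0.2% (v/v). Excitation 370 nm, emission 470 nm. Fluorescence was corrected for ANS plus inhibitor without enzyme, and each measurement was averaged over five reads.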

Data set [3] in a line: Inhibition of HIV1 protease ANAM-11 mutant dimerization expressed in Escherichia coli Rosetta(DE3) using DABCYL-gamma-abu-Ser-Gln-Asn-Tyr-Pro-Ile-Val-Gln-EDANS as substrate by Zhang-Poorman kinetic analysis. On the set-up: species or system Human immunodeficiency virus 1. Put shortly: (§2)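 Recombinant protease produced in E. coli Rosetta (DE3)pLysS from a pET-9 vector. Fluorimetric assay (ex 340, em 490 nm) run in 100 mM sodium acetate, 1 mM EDTA, 1 M NaCl, pH 4.7, at 30 °C with 3% (v/v) final DMSO. Substrate held at 5.2 μM, at least six enzyme concentrations (5.33−18.6 nM), inhibitor 0.5−28 μM. Kid derived from Zhang−Poorman analysis. At least triplicate.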

Data set [4] in a line: Inhibition of HIV1 protease MDR-HM mutant dimerization expressed in Escherichia coli Rosetta(DE3) using DABCYL-gamma-abu-Ser-Gln-Asn-Tyr-Pro-Ile-Val-Gln-EDANS as substrate by Zhang-Poorman kinetic analysis. Also on record: species or system Human immunodeficiency virus 1. Put shortly:
as §2

The next data set addresses Protease (Human immunodeficiency virus 1, UniProt Q9YQ12). As to the kind of experiment: Inhibition of HIV1 protease dimerization expressed in Escherichia coli Rosetta(DE3) using DABCYL-gamma-abu-Ser-Gln-Asn-Tyr-Pro-Ile-Val-Gln-EDANS as substrate by Zhang-Poorman kinetic analysis. In a few lines:
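Recombinant PR expressed in E. coli Rosetta (DE3)pLysS from a pET-9 vector. Fluorogenic substrate at 5.2 μM (ex 340, em 490 nm) in 100 mM sodium acetate, 1 mM EDTA, 1 M NaCl, pH 4.7, 30 °C, final DMSO 3% (v/v). At least six enzyme concentrations (5.33–18.6 nM) and inhibitor 0.5–28 μM. Kid from Zhang–Poorman analysis, at least triplicate.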

Data set [5] deals with Protease (Human immunodeficiency virus 1) (UniProt Q9YQ12). Put plainly: Inhibition of HIV1 protease dimerization expressed in Escherichia coli Rosetta(DE3) using DABCYL-gamma-abu-Ser-Gln-Asn-Tyr-Pro-Ile-Val-Gln-EDANS as substrate at 28 uM by fluorimetric assay.
A short description of data set [6]: Solubility of the compound. In kind it is physicochemical.
Data set [7] is described as follows: Half life of the compound in RPMI medium in presence of 20% fetal calf serum. In kind it is physicochemical. The settings on record: cattle, RPMI medium with 20% fetal calf serum. In a few lines: as §1

Sequence of Protease (Q9YQ12 whole entry): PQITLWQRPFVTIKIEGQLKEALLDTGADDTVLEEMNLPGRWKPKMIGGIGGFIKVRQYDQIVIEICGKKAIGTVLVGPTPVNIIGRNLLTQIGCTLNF
Sequence of Protease (Human immunodeficiency virus 1) (Q9YQ12 as listed by the source): as the sequence (Q9YQ12 whole entry) above

Regarding `CC(C)[C@H](NC(=O)CCCOc1ccc2ccc(OCCCC(=O)N[C@H](C(=O)NNC(=O)[C@@H](NC(=O)OC(C)(C)C)C(C)C)C(C)C)cc2c1)C(=O)NNC(=O)[C@@H](NC(=O)OC(C)(C)C)C(C)C`, the inhibition result in the data set listed under Sus scrofa and at Renin (Homo sapiens) was “inactive” in each case. Besides, the Stability entry in [1] was “Stable”. The inhibition result in data set [2] was “Active”. Besides, the Ki in data set [3] was 80 nM; in data set [4], 160 nM; on Protease it was 50 nM.

`CC(C)CN(C[C@@H](O)[C@H](Cc1ccccc1)NC(=O)O[C@H]1CCOC1)S(=O)(=O)c1ccc(N)cc1`: in [2], the inhibition entry is “inactive”.

Consider `CC(=O)NNC(=O)NNC(=O)[C@H](CCCCNC(=O)CCCOc1ccc2ccc(OCCCC(=O)NCCCC[C@H](NC(=O)OC(C)(C)C)C(=O)NNC(=O)NNC(C)=O)cc2c1)NC(=O)OC(C)(C)C`, for which the inhibition in data set [5] came out at 0%.

`CC(C)[C@H](NC(=O)CCCOc1ccc2ccc(OCCCC(=O)O)cc2c1)C(=O)NNC(=O)[C@@H](NC(=O)OC(C)(C)C)C(C)C` displayed an inhibition in data set [5] of 0%.

Take `CC(C)(C)NC(=O)[C@@H]1C[C@@H]2CCCC[C@@H]2CN1C[C@@H](O)[C@H](Cc1ccccc1)NC(=O)[C@H](CC(N)=O)NC(=O)c1ccc2ccccc2n1`: the inhibition result in data set [2] is “inactive”.

Turning to `CC(=O)N[C@H](C(=O)N[C@H](C(=O)N[C@@H](CC(C)C)[C@@H](O)CC(=O)N[C@@H](C)C(=O)N[C@@H](CC(C)C)[C@@H](O)CC(=O)O)C(C)C)C(C)C`, the inhibition result in [2] was “inactive”.

In [5], `COC(=O)CCNC(=O)NNC(=O)NNC(=O)CCCOc1ccc2ccc(OCCCC(=O)NNC(=O)NNC(=O)NCCC(=O)OC)cc2c1` displayed an inhibition of 0%.

`CC(C)[C@H](NC(=O)NNC(=O)NNC(=O)CCCOc1ccc2ccc(OCCCC(=O)NNC(=O)NNC(=O)N[C@H](C(N)=O)C(C)C)cc2c1)C(N)=O`: the inhibition entry in the data set filed under Sus scrofa and at Renin (Homo sapiens) was “inactive” throughout. The Stability result in data set [1] is “Stable”. The solubility in data set [6] stood at 300 µg/mL (≈ 394 µM). Also, the Ki in [3] was 800 nM; in data set [4], 1600 nM; at Protease, 700 nM.

In data set [5], `CC(=O)NNC(=O)NNC(=O)CCNC(=O)CCCOc1ccc2ccc(OCCCC(=O)NCCC(=O)NNC(=O)NNC(C)=O)cc2c1` gave an inhibition of 0%.

As for `CC(=O)NNC(=O)NNC(=O)[C@@H](NC(=O)CCCOc1ccc2ccc(OCCCC(=O)N[C@H](C(=O)NNC(=O)NNC(C)=O)C(C)C)cc2c1)C(C)C`, in [5], the inhibition turned out to be 21%.

With `COC(=O)[C@@H](NC(=O)[C@H](CC(C)C)NC(=O)[C@@H](NC(=O)CCCOc1ccc2ccc(OCCCC(=O)N[C@H](C(=O)N[C@@H](CC(C)C)C(=O)N[C@H](C(=O)OC)C(C)C)C(C)C)cc2c1)C(C)C)C(C)C`, the inhibition result in [2] was “Active”. Further, the affinity on Protease corresponds to a Ki of 560 nM.

Compound `CNC(=O)NNC(=O)NNC(=O)CCCOc1ccc2ccc(OCCCC(=O)NNC(=O)NNC(=O)NC)cc2c1` returned an inhibition in [5] of 13%.

`COC(=O)[C@@H](NC(=O)[C@H](CC(C)C)NC(=O)[C@@H](NC(=O)CCCOc1ccc2ccc(OCCCC(=O)N[C@H](C(=O)NNC(=O)[C@@H](NC(=O)OC(C)(C)C)C(C)C)C(C)C)cc2c1)C(C)C)C(C)C`: the inhibition entry in the data set filed under Sus scrofa and on Renin (Homo sapiens) was “inactive” each time. The half-life in [7] is 1440 min. Besides, the inhibition result in [2] was “Active”. Further, the results for the Ki (in [3]; in data set [4]; on Protease) were 100 nM, 160 nM and 90 nM, respectively.

As for `COC(=O)[C@@H](NC(=O)[C@H](CC(C)C)NC(=O)[C@@H](NC(=O)CCCOc1ccc2ccc(OCCCC(=O)NNC(=O)NNC(=O)N[C@H](C(N)=O)C(C)C)cc2c1)C(C)C)C(C)C`, the inhibition entry in the data set filed under Sus scrofa and at Renin (Homo sapiens) was “inactive” in each case. For the same compound, the half-life in data set [7] is 1440 min. In [2], the inhibition entry was “Active”. In addition, the Ki is 170 nM in data set [3], 270 nM in [4] and 150 nM on Protease.
